Where two headings read alike, the source gives them in different places. Values belong to the compound of their own block, whether it stands above or below them.
How the values were obtained:
Ovarian OVCAR-3 = conditions: read-out: Cytotoxicity (GI50, μM) Ovarian OVCAR-3; NCI-60; cited from earlier work
Melanoma UACC-62 = conditions: read-out: Cytotoxicity (GI50, μM) Melanoma UACC-62; NCI-60; cited from earlier work
Prostate DU-145 = conditions: read-out: Cytotoxicity (GI50, μM) Prostate DU-145; NCI-60; cited from earlier work
Lung HOP-62 = conditions: read-out: Cytotoxicity (GI50, μM) Lung HOP-62; NCI-60; cited from earlier work
recombinant Top1 [1] = target: T1, recombinant Top1 (Homo sapiens, UniProt P11387); set-up: key to the marks not given beside the values; conditions: score relative to 1 μM camptothecin (1); cited from earlier work
T1 sequence (P11387 1-765): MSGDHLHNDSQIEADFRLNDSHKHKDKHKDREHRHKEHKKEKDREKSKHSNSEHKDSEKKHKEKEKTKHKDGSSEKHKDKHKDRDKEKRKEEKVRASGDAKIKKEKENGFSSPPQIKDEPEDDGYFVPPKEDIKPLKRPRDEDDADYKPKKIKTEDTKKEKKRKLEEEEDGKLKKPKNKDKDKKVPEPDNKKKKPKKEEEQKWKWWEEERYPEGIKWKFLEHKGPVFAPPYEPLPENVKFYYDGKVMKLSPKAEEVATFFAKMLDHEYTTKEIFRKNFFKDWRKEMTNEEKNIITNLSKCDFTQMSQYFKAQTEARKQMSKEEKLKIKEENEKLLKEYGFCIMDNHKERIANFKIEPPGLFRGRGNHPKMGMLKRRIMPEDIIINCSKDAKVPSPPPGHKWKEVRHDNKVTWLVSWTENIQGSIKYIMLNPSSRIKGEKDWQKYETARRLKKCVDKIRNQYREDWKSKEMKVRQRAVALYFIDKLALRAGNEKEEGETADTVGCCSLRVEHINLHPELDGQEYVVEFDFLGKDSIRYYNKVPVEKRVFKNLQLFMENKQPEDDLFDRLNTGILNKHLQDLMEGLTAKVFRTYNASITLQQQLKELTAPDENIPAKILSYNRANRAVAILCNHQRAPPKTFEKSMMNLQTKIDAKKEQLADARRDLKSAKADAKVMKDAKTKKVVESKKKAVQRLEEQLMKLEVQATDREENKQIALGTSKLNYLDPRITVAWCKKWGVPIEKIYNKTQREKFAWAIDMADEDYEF

CNS SF-539 = conditions: read-out: Cytotoxicity (GI50, μM) CNS SF-539; NCI-60; cited from earlier work
Colon HCT-116 = conditions: read-out: Cytotoxicity (GI50, μM) Colon HCT-116; NCI-60; cited from earlier work
Renal SN12C = conditions: read-out: Cytotoxicity (GI50, μM) Renal SN12C; NCI-60; cited from earlier work
[2] = cited from earlier work
recombinant Top1 [3] = target: T1, recombinant Top1; test: Top1-mediated DNA cleavage assay; type: biochemical; conditions: for Top1 Cleavage: score relative to 1 μM camptothecin (1), tested at 0.1, 1, 10, 100 μM
[4] = system: all 60 cell lines (NCI-60 human tumor cell line screen); test: NCI-60 GI50 mean graph midpoint; type: cell-based; conditions: read-out: Cytotoxicity (GI50, μM) MGM
In short: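 Compounds were first screened at a single 10 μM dose across NCI-60 lines. Those with low enough averaged growth percent advanced to a five-concentration assay (10⁻⁸–10⁻⁴ M). […] Values beyond the range were recorded as the minimum or maximum tested concentration. MGM is the average GI50 over all 60 lines.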

Top1 Cleavage (recombinant Top1 [3]): ++++
SMILES: O=C1c2cc3c(cc2-c2c1c1ccc(F)cc1c(=O)n2C[C@H](O)CO)OCO3 [Compound 21, (S)-3-Fluoro-6-(2,3-dihydroxypropyl)-8,9-methylenedioxy-5H-indeno[1,2-c]isoquinoline-5,11(6H)-dione]

Top1 Cleavage (recombinant Top1 [3]): ++ (++, between 50 and 75% activity)
SMILES: O=C1c2cc3c(cc2-c2c1c1ccc(F)cc1c(=O)n2C[C@H](O)[C@@H](O)[C@H](O)CO)OCO3 [Compound 23, (2′S,3′R,4′R)-3-Fluoro-5,6-dihydro-6-(2′,3′,4′,5′-tetrahydroxypentyl)-8,9-methylenedioxy-5,11-dioxo-11H-indeno[1,2-c]isoquinoline]

Top1 suppression activity (recombinant Top1 [3]; high drug concentration (100 μM), band density at several cleavage sites decreases): suppress Top1-mediated DNA cleavage
Top1 Cleavage (recombinant Top1 [3]): +++ (+++, between 75 and 95% activity)
SMILES: O=C1c2cc3c(cc2-c2c1c1ccc(F)cc1c(=O)n2CCCn1ccnc1)OCO3 [Compound 25, 3-Fluoro-6-(3-(1H-imidazol-1-yl)propyl)-8,9-methylenedioxy-5,11-dioxo-11H-indeno[1,2-c]isoquinoline]
GI50 [4]: ≤ 0.011 µM

Top1 Cleavage (recombinant Top1 [3]): ++ (++, between 50 and 75% activity)
SMILES: O=C1c2cc3c(cc2-c2c1c1ccc(Cl)cc1c(=O)n2CCCn1ccnc1)OCO3 [Compound 26, 3-Chloro-6-(3-(1H-imidazol-1-yl)propyl)-8,9-methylenedioxy-5,11-dioxo-11H-indeno[1,2-c]isoquinoline]

Top1 Cleavage (recombinant Top1 [3]): + (+, between 20 and 50% activity)
SMILES: O=C(O)C(F)(F)F.O=C1c2cc3c(cc2-c2c1c1ccc(F)cc1c(=O)n2CCCN1CCOCC1)OCO3 [Compound 27, 3-Fluoro-5,6-dihydro-6-(3-morpholinopropyl)-8,9-methylenedioxy-5,11-dioxo-11H-indeno[1,2-c]isoquinoline Trifluoroacetate]

Top1 Cleavage (recombinant Top1 [3]): + (+, between 20 and 50% activity)
SMILES: O=C(O)C(F)(F)F.O=C1c2cc3c(cc2-c2c1c1ccc(Cl)cc1c(=O)n2CCCN1CCOCC1)OCO3 [Compound 28, 3-Chloro-5,6-dihydro-6-(3-morpholinopropyl)-8,9-methylenedioxy-5,11-dioxo-11H-indeno[1,2-c]isoquinoline Trifluoroacetate]

Continued, compound first:

SMILES: COc1cc2c3c(n(CCCN4CCOCC4)c(=O)c2cc1OC)-c1cc2c(cc1C3=O)OCO2 [Compound 4, indotecan]
GI50 (Ovarian OVCAR-3): 74.1 µM
GI50 (Melanoma UACC-62): 0.03 µM
GI50 (Prostate DU-145): 0.155 µM
GI50 (Lung HOP-62): 1.78 µM
Top1 Cleavage (recombinant Top1 [1]): ++++
GI50 (CNS SF-539): 0.04 µM
GI50 (Colon HCT-116): 1.15 µM
GI50 (Renal SN12C): 0.813 µM

SMILES: COc1cc2c3c(n(CCCn4ccnc4)c(=O)c2cc1OC)-c1cc2c(cc1C3=O)OCO2 [Compound 5, indimitecan]
GI50 (Ovarian OVCAR-3): 0.085 µM
Metabolism in the presence of human liver microsomes [2]: oxidative demethylation of the 2-methoxy group
GI50 (Melanoma UACC-62): < 0.01 µM
GI50 (Prostate DU-145): < 0.01 µM
GI50 (Lung HOP-62): < 0.01 µM
Top1 Cleavage (recombinant Top1 [1]): ++++
GI50 (CNS SF-539): 0.037 µM
GI50 (Colon HCT-116): < 0.01 µM
GI50 (Renal SN12C): < 0.01 µM

SMILES: COc1cc2c3c(n(CCCNCCO)c(=O)c2cc1OC)-c1cc2c(cc1C3=O)OCO2 [Compound 6, MJ-III-65]
GI50 (Melanoma UACC-62): 0.03 µM
GI50 (Prostate DU-145): 0.02 µM
Top1 Cleavage (recombinant Top1 [1]): ++++

SMILES: O=C1c2cc3c(cc2-c2c1c1ccc(Cl)cc1c(=O)n2C[C@H](O)CO)OCO3 [Compound 22, (S)-3-Chloro-6-(2,3-dihydroxypropyl)-8,9-methylenedioxy-5H-indeno[1,2-c]isoquinoline-5,11(6H)-dione]
Top1 Cleavage (recombinant Top1 [3]): ++ (++, between 50 and 75% activity)

SMILES: O=C1c2cc3c(cc2-c2c1c1ccc(Cl)cc1c(=O)n2C[C@H](O)[C@H](O)[C@H](O)CO)OCO3 [Compound 24, (2′S,3′S,4′R)-3-Chloro-5,6-dihydro-6-(2′,3′,4′,5′-tetrahydroxypentyl)-8,9-methylenedioxy-5,11-dioxo-11H-indeno[1,2-c]isoquinoline]
Top1 Cleavage (recombinant Top1 [3]): + (+, between 20 and 50% activity)

SMILES: O=C1c2cc3c(cc2-c2c1c1cc(F)c(F)cc1c(=O)n2C[C@H](O)CO)OCO3 [Compound 37, (S)-2,3-Difluoro-6-(2,3-dihydroxypropyl)-8,9-methylenedioxy-5,11-dioxo-11H-indeno[1,2-c]isoquinoline]
Top1 Cleavage (recombinant Top1 [3]): ++ (++, between 50 and 75% activity)

SMILES: O=C1c2cc3c(cc2-c2c1c1cc(F)c(F)cc1c(=O)n2CCCn1ccnc1)OCO3 [Compound 38, 2,3-Difluoro-6-(3-(1H-imidazol-1-yl)propyl)-8,9-methylenedioxy-5,11-dioxo-11H-indeno[1,2-c]isoquinoline]
Top1 Cleavage (recombinant Top1 [3]): + (+, between 20 and 50% activity)
GI50 [4]: 0.03 µM

SMILES: O=C1c2cc3c(cc2-c2c1c1cc(Cl)c(Cl)cc1c(=O)n2C[C@H](O)CO)OCO3 [Compound 45, (S)-2,3-Dichloro-6-(2,3-dihydroxypropyl)-8,9-methylenedioxy-5,11-dioxo-11H-indeno[1,2-c]isoquinoline]
Top1 Cleavage (recombinant Top1 [3]): ++ (++, between 50 and 75% activity)

SMILES: O=C1c2cc3c(cc2-c2c1c1cc(Cl)c(Cl)cc1c(=O)n2CCCn1ccnc1)OCO3 [Compound 46, 2,3-Dichloro-6-(3-(1H-imidazol-1-yl)propyl)-8,9-methylenedioxy-5,11-dioxo-11H-indeno[1,2-c]isoquinoline]
Top1 Cleavage (recombinant Top1 [3]): + (+, between 20 and 50% activity)

Reference: article PMC4789169 (Bioorganic & medicinal chemistry, 2016)
